Assay results published in ChEMBL document CHEMBL1122206, “Use of adenine nucleotide derivatives to assess the potential of exo-active-site-directed reagents as species- or isozyme-specific enzyme inactivators. 5. Interactions of adenosine 5'-triphosphate derivatives with rat pyruvate kinases, Escherichia coli thymidine kinase, and yeast and rat …” (1982).

Experiments:
[1] = molecular target: Thymidine kinase (Escherichia coli) (UniProt P23331); assay: Compound was tested for the initial inhibition of thymidine kinase by 1.4 mM compound in the presence of 5.7 mM ATP
Sequence of Thymidine kinase (Escherichia coli) (P23331 whole entry, looked up): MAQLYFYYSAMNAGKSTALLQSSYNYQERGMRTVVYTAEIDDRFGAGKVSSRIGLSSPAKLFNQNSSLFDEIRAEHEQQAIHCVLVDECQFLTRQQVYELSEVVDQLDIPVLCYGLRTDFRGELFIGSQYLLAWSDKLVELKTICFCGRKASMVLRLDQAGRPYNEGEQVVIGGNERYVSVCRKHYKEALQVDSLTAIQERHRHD

[2] = molecular target: Thymidine kinase (Escherichia coli) (UniProt P23331); assay: Compound was tested for the loss of thymidine kinase activity from Escherichia coli after 6 hr at 0 degrees C at 10 mM
[3] = Tested for the velocity of 2.8 mM compound relative to that of 2.8 mM MgATP in the assay
In short: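 E. coli TK substrate test. 0.5 h after adding inhibitor, the mixture was diluted to 2.8 mM derivative in thymidine assay medium without ATP and with 1.42 mM MnCl2. Incubated 15 min at 37 °C, in the linear range. [14C]TMP formed was compared with that from 2.8 mM ATP under the same conditions.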

Saccharomyces cerevisiae [4] = assay: Time dependent inhibition of hexokinase activity after 6 hr, at 22 degrees celsius, with 5 mM ATP derivative in yeast.
[5] = molecular target: T1, Hexokinase-2 (Rattus norvegicus) (UniProt P27881); assay: Time dependent inhibition of hexokinase 2 activity after 6 h, at 5 mM compound
T1 sequence (whole entry): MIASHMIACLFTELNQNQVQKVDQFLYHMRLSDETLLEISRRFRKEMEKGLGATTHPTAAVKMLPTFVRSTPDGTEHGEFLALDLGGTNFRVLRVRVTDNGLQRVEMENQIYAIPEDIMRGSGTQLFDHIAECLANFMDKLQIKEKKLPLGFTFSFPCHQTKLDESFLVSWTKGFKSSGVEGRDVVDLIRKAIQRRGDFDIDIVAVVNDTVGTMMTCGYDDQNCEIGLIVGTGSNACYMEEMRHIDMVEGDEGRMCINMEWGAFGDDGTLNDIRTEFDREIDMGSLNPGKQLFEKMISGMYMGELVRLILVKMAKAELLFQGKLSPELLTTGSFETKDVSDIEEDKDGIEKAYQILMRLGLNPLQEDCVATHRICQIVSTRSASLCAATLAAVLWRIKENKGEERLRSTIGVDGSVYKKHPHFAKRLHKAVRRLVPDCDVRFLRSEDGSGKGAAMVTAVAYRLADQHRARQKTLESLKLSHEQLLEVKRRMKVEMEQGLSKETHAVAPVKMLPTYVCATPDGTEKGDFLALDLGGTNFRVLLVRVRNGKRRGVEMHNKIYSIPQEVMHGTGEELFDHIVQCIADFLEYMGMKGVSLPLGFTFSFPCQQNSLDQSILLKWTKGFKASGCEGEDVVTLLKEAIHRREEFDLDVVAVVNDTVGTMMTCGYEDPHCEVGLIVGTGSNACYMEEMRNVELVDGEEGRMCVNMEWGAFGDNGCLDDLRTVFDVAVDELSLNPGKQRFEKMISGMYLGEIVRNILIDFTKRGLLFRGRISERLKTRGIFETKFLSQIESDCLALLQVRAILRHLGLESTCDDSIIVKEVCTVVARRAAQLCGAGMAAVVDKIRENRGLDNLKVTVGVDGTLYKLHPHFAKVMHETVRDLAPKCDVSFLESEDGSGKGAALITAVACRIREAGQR

[6] = molecular target: T2, Hexokinase-3 (Rattus norvegicus) (UniProt P27926); assay: Time dependent inhibition of Hexokinase type III activity after 6 h, at 22 degrees celsius, at 5 mM
T2 sequence (whole entry): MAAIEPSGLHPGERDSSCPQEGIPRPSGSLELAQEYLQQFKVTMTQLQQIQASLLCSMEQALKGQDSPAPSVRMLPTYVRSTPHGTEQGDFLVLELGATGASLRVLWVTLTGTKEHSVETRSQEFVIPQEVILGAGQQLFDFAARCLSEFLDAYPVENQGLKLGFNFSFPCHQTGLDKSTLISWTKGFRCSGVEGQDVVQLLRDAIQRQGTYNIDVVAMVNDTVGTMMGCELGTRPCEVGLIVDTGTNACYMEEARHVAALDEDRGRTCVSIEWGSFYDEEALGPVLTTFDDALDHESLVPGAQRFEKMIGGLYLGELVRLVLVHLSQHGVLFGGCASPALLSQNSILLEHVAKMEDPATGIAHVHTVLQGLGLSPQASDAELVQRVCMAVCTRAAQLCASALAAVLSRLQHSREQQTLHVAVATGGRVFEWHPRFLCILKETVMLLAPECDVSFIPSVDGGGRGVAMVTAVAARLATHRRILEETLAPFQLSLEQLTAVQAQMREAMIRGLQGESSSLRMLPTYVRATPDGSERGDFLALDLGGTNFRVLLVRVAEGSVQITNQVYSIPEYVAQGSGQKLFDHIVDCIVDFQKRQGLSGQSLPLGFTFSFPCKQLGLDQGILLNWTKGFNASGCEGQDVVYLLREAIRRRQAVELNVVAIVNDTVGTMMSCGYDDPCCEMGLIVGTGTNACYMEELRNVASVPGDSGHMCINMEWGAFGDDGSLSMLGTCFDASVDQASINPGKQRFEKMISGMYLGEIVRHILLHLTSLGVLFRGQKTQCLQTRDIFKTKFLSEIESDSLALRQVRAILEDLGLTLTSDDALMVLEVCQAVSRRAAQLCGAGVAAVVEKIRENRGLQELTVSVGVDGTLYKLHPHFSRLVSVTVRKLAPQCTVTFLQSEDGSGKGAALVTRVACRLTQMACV

[7] = molecular target: T3, Hexokinase-1 (Rattus norvegicus) (UniProt P05708); assay: Time dependent inhibition of Hexokinase type I activity after 6 h, at 22 degrees celsius, at 5 mM compound
T3 sequence (whole entry): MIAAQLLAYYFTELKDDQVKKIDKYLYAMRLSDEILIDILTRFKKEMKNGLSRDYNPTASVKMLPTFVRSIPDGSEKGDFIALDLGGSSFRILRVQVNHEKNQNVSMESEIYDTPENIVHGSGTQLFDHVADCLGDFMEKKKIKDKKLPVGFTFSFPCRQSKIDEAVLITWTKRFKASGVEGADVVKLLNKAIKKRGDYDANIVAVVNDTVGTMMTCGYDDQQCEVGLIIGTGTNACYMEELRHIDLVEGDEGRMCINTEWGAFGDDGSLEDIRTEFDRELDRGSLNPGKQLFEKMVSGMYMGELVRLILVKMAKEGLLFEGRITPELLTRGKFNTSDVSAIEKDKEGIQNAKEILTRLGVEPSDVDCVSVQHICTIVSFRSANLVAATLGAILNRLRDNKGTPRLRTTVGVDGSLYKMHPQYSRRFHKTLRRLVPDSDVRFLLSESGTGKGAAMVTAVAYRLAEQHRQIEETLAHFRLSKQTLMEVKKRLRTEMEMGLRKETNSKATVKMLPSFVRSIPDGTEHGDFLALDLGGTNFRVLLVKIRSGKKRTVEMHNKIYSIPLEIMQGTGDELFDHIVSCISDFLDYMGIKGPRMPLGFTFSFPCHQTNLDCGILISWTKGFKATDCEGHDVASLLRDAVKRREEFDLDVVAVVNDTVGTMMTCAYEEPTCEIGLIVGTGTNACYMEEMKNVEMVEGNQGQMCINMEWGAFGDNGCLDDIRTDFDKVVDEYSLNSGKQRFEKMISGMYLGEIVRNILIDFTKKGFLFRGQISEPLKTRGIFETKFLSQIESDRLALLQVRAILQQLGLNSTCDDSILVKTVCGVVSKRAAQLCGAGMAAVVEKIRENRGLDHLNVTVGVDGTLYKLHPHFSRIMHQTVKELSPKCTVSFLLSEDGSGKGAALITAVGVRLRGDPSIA

[8] = molecular target: T2, Hexokinase-3 (Rattus norvegicus); assay: Time dependent inhibition of Hexokinase type III activity after 6 hr, at 22 degrees celsius, at 5 mM compound
Saccharomyces cerevisiae [9] = assay: Substrate activity against yeast hexokinase as 1:1 Mg complexes at 5.0 mM
In short: (§1)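 Hexokinase activity read at 22 °C as A340 change, coupled to glucose-6-phosphate dehydrogenase, in 0.05 M Tris-HCl pH 7.6 with 6.6 mM MgCl2, 10 mM α-D-glucose and 0.93 mM NADP. Donor was 5.0 mM MgATP derivative (1:1 Mg complex) in place of ATP. Yeast HK was isoelectric-focused. Rat HK I and III came from electrofocused liver extract, HK II from dialysed muscle extract.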

[10] = molecular target: T3, Hexokinase-1 (Rattus norvegicus); assay: Substrate activity for rat hexokinase I as 1:1 Mg complex at 5.0 mM
In short: as §1

[11] = molecular target: T2, Hexokinase-3 (Rattus norvegicus); assay: Substrate activity for rat hexokinase III as 1:1 Mg complex at 5.0 mM
In short: as §1

[12] = molecular target: T1, Hexokinase-2 (Rattus norvegicus); assay: Substrate activity against Rat hexokinase II as 1:1 Mg complex at 5.0 mM
In short: as §1

[13] = Compound was tested for substrate constants with yeast hexokinase. Maximal velocity Vmax was reported
In short: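 Hexokinase KM and Vmax taken from linear double-reciprocal plots of initial velocity vs. nucleotide level. Assays at 22 °C, coupled to glucose-6-phosphate dehydrogenase (A340), in 0.05 M Tris-HCl pH 7.6 with 6.6 mM MgCl2, 10 mM glucose and 0.93 mM NADP. Yeast HK was isoelectric-focused. Rat HK I and III came from liver, HK II from muscle (male Sprague-Dawley).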

[14] = Substrate concentration for half maximal velocity was reported for yeast hexokinase
In short: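 Coupled glucose-6-phosphate dehydrogenase/NADP assay: A340 rate at 22 °C in 0.05 M Tris-HCl pH 7.6 with 6.6 mM MgCl2, 10 mM α-D-glucose and 0.93 mM NADP, nucleotide varied. KM was taken from linear double-reciprocal plots. Rat HK I and III came from electrofocused, dialysed liver extract, HK II from dialysed muscle extract, and yeast HK was isoelectric-focused.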

[15] = molecular target: Thymidine kinase (Escherichia coli) (UniProt P23331); assay: Compound was tested for the initial inhibition of thymidine kinase by 1.4 mM compound in the presence of 5.7 mM ATP in Escherichia coli
[16] = molecular target: Thymidine kinase (Escherichia coli) (UniProt P23331); assay: Compound was tested for the lose of thymidine kinase activity after 6 hr, at 0 degrees celsius, with 10 mM ATP derivative. values were expressed in percent
Saccharomyces cerevisiae [17] = assay: Compound was tested for time dependent inhibition of hexokinase activity after 6 hr, at 22 degrees celsius, with 5 mM ATP derivative in yeast hexokinase

Row | Compound | inhibition [1] | inhibition [2] | Velocity [3] | inhibition (Saccharomyces cerevisiae [4]) | inhibition [5] | inhibition [6] | inhibition [7] | inhibition [8] | Relative velocity (Saccharomyces cerevisiae [9]) | Relative velocity [10] | Relative velocity [11] | Relative velocity [12] | Vmax [13] | Km [14] | inhibition [15] | inhibition [16] | inhibition (Saccharomyces cerevisiae [17])
1 | O=C(CI)NCCCCCNc1ncnc2c1ncn2[C@@H]1O[C@H](COP(=O)(O)OP(=O)(O)OP(=O)(O)O)[C@@H](O)[C@H]1O | 26% | 0% | 13% | 0% |  |  |  | 0% | 0.75 | 0.92 | 1.31 | 0.6 |  |  |  |  | 
2 | CN(CCCCN(C)c1ncnc2c1ncn2[C@@H]1O[C@H](COP(=O)(O)OP(=O)(O)OP(=O)(O)O)[C@@H](O)[C@H]1O)C(=O)CCCCCNC(=O)OCc1ccccc1 |  |  |  |  |  |  |  |  |  |  |  |  | 75% | 300 µM |  |  | 
3 | O=C(CI)NCCCCCCC(=O)NCCCNc1ncnc2c1ncn2[C@@H]1O[C@H](COP(=O)(O)OP(=O)(O)OP(=O)(O)O)[C@@H](O)[C@H]1O | 28% | 58% | > 25% | 0% | 0% |  | 0% |  |  |  |  |  |  |  |  |  | 
4 | O=C(CI)NCCCCCC(=O)NCCCNc1ncnc2c1ncn2[C@@H]1O[C@H](COP(=O)(O)OP(=O)(O)OP(=O)(O)O)[C@@H](O)[C@H]1O | 13% | 74% | > 39% | 0% |  | 0% | 0% |  | 1.06 | 0.79 | 1.04 | 0.57 |  |  |  |  | 
5 | O=C(CI)NCCCCC(=O)NCCCCCCNc1ncnc2c1ncn2[C@@H]1O[C@H](COP(=O)(O)OP(=O)(O)OP(=O)(O)O)[C@@H](O)[C@H]1O | 12% | 0% | 39% | 0% | 0% | 0% | 0% |  |  |  |  |  |  |  |  |  | 

Second part, the molecule after the results:

Row | inhibition [1] | inhibition [2] | Velocity [3] | inhibition (Saccharomyces cerevisiae [4]) | inhibition [5] | inhibition [6] | inhibition [7] | inhibition [8] | Relative velocity (Saccharomyces cerevisiae [9]) | Relative velocity [10] | Relative velocity [11] | Relative velocity [12] | Vmax [13] | Km [14] | inhibition [15] | inhibition [16] | inhibition (Saccharomyces cerevisiae [17]) | Compound
6 | 5% | 51% | > 34% | 0% | 0% | 0% | 0% |  |  |  |  |  |  |  |  |  |  | CN(CCCN(C)C(=O)CCCCNc1ncnc2c1ncn2[C@@H]1O[C@H](COP(=O)(O)OP(=O)(O)OP(=O)(O)O)[C@@H](O)[C@H]1O)C(=O)CCCCNC(=O)CI
7 | 9% | 0% | 34% | 0% | 0% | 0% | 0% |  |  |  |  |  |  |  |  |  |  | CN(CCCCN(C)C(=O)CCCCNc1ncnc2c1ncn2[C@@H]1O[C@H](COP(=O)(O)OP(=O)(O)OP(=O)(O)O)[C@@H](O)[C@H]1O)C(=O)CCCCNC(=O)CI
8 | 12% | 0% | 14% | 0% | 0% | 0% | 0% |  |  |  |  |  |  |  |  |  |  | CN(CCCCN(C)C(=O)CCCNc1ncnc2c1ncn2[C@@H]1O[C@H](COP(=O)(O)OP(=O)(O)OP(=O)(O)O)[C@@H](O)[C@H]1O)C(=O)CCCNC(=O)CI
9 |  |  | 57% |  | 0% |  | 0% |  | 0.94 | 1.66 | 2.06 | 0.85 |  |  | 16% | 0% | 0% | CN(CCCCCCN(C)c1ncnc2c1ncn2[C@@H]1O[C@H](COP(=O)(O)OP(=O)(O)OP(=O)(O)O)[C@@H](O)[C@H]1O)C(=O)CCCCCCNC(=O)CI
